Laboratory results as given in ChEMBL document CHEMBL1146056, “Microwave-accelerated synthesis of P1'-extended HIV-1 protease inhibitors encompassing a tertiary alcohol in the transition-state mimicking scaffold” (J Med Chem, 2006).

Legend:
[1] = biological target: Human immunodeficiency virus type 1 protease (Human immunodeficiency virus 1, UniProt Q72874); experiment: Inhibition of HIV1 protease
[2] = test system: Human immunodeficiency virus 1; experiment: Antiviral activity against HIV1 in MT4 cells; type: functional, organism-based; details: Human immunodeficiency virus 1, MT4
How it was run: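 HIV-1-infected MT4 cells; antiviral activity reported as EC50 (µM).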

[3] = test system: MT4; experiment: Cytotoxicity against MT4 cells; type: functional; details: Homo sapiens
How it was run: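 Cytotoxicity reported as CC50 (µM).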

[4] = Permeability in Caco-2 cells at 10 uM; type: ADME, cell-based; details: human, read-out: permeability
How it was run: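 Caco-2 cell monolayer; membrane permeation expressed as apparent permeability Papp (10^-6 cm/s).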

[5] = Intrinsic clearance in human liver microsome at 2 uM; type: ADME; details: liver microsomes
How it was run: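 Stability in liver microsome homogenate, expressed as intrinsic clearance (Clint, µL/min/mg).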

Row | Structure (SMILES) | Ki [1] [nM] | EC50 [2] [nM] | CC50 [3] [µM] | Papp at 10 µM [4] [×10⁻⁶ cm/s] | microsomal CLint at 2 µM [5] [µL/min/mg]
1 | COC(=O)N[C@H](C(=O)NN(Cc1cccc(C#Cc2cccnc2)c1)C[C@@](O)(Cc1ccccc1)C(=O)N[C@H]1c2ccccc2C[C@H]1O)C(C)(C)C | 18 | > 10000 | > 10 | – | –
2 | COC(=O)N[C@H](C(=O)NN(Cc1ccc(Br)cc1)C[C@@](O)(Cc1ccccc1)C(=O)N[C@H]1c2ccccc2C[C@H]1O)C(C)(C)C | – | 1100 | > 10 | – | –
3 | COC(=O)N[C@H](C(=O)NN(Cc1ccc(-c2ccccc2)cc1)C[C@@](O)(Cc1ccccc1)C(=O)N[C@H]1c2ccccc2C[C@H]1O)C(C)(C)C | – | 700 | > 10 | – | –
4 | COC(=O)N[C@H](C(=O)NN(Cc1cccc(Br)c1)C[C@@](O)(Cc1ccccc1)C(=O)N[C@H]1c2ccccc2C[C@H]1O)C(C)(C)C | 18 | 3300 | > 10 | – | –
5 | COC(=O)N[C@H](C(=O)NN(Cc1ccc(-c2ccc3c(c2)OCO3)cc1)C[C@@](O)(Cc1ccccc1)C(=O)N[C@H]1c2ccccc2C[C@H]1O)C(C)(C)C | 11 | 1000 | > 10 | – | –
6 | COC(=O)N[C@H](C(=O)NN(Cc1cccc(/C=C/c2ccccc2)c1)C[C@@](O)(Cc1ccccc1)C(=O)N[C@H]1c2ccccc2C[C@H]1O)C(C)(C)C | 14 | > 10000 | > 10 | – | –
7 | COC(=O)N[C@H](C(=O)NN(Cc1ccc(-c2cccnc2)cc1)C[C@@](O)(Cc1ccccc1)C(=O)N[C@H]1c2ccccc2C[C@H]1O)C(C)(C)C | – | 180 | > 10 | 33 | 154
8 | COC(=O)N[C@H](C(=O)NN(Cc1ccc(/C=C/c2ccccc2)cc1)C[C@@](O)(Cc1ccccc1)C(=O)N[C@H]1c2ccccc2C[C@H]1O)C(C)(C)C | – | > 10000 | > 10 | – | –
9 | COC(=O)N[C@H](C(=O)NN(Cc1ccc(C#Cc2cccnc2)cc1)C[C@@](O)(Cc1ccccc1)C(=O)N[C@H]1c2ccccc2C[C@H]1O)C(C)(C)C | 7.8 | 750 | > 10 | – | –
10 | COC(=O)N[C@H](C(=O)NN(Cc1ccc(-c2cnccn2)cc1)C[C@@](O)(Cc1ccccc1)C(=O)N[C@H]1c2ccccc2C[C@H]1O)C(C)(C)C | 2.1 | 1000 | 7.8 | – | –
11 | COC(=O)N[C@H](C(=O)NN(Cc1cccc(-c2ccccn2)c1)C[C@@](O)(Cc1ccccc1)C(=O)N[C@H]1c2ccccc2C[C@H]1O)C(C)(C)C | 15 | > 10000 | 4.4 | – | –
12 | COC(=O)N[C@H](C(=O)NN(Cc1cccc(-c2cccnc2)c1)C[C@@](O)(Cc1ccccc1)C(=O)N[C@H]1c2ccccc2C[C@H]1O)C(C)(C)C | 12 | > 10000 | 6.8 | 11 | 190
13 | COC(=O)N[C@H](C(=O)NN(Cc1ccc(-c2ccncc2)cc1)C[C@@](O)(Cc1ccccc1)C(=O)N[C@H]1c2ccccc2C[C@H]1O)C(C)(C)C | – | 220 | > 10 | – | –
14 | COC(=O)N[C@H](C(=O)NN(Cc1ccc(-c2cc3ccccc3s2)cc1)C[C@@](O)(Cc1ccccc1)C(=O)N[C@H]1c2ccccc2C[C@H]1O)C(C)(C)C | – | > 10000 | > 10 | – | –
15 | COC(=O)N[C@H](C(=O)NN(Cc1ccc(-c2ccccn2)cc1)C[C@@](O)(Cc1ccccc1)C(=O)N[C@H]1c2ccccc2C[C@H]1O)C(C)(C)C | – | 900 | > 10 | – | –
16 | COC(=O)N[C@H](C(=O)NN(Cc1cccc(C#Cc2ccccn2)c1)C[C@@](O)(Cc1ccccc1)C(=O)N[C@H]1c2ccccc2C[C@H]1O)C(C)(C)C | 22 | > 10000 | > 10 | – | –
17 | COC(=O)N[C@H](C(=O)NN(Cc1ccc(-c2c(C)noc2C)cc1)C[C@@](O)(Cc1ccccc1)C(=O)N[C@H]1c2ccccc2C[C@H]1O)C(C)(C)C | 3.8 | 1100 | > 10 | – | –
18 | COC(=O)N[C@H](C(=O)NN(Cc1cccc(-c2ccncc2)c1)C[C@@](O)(Cc1ccccc1)C(=O)N[C@H]1c2ccccc2C[C@H]1O)C(C)(C)C | 93 | 2000 | > 10 | – | –
19 | COC(=O)N[C@H](C(=O)NN(Cc1cccc(-c2ccccc2)c1)C[C@@](O)(Cc1ccccc1)C(=O)N[C@H]1c2ccccc2C[C@H]1O)C(C)(C)C | 23 | > 10000 | > 10 | – | –
20 | COC(=O)N[C@H](C(=O)NN(Cc1cccc(C#Cc2ccccc2)c1)C[C@@](O)(Cc1ccccc1)C(=O)N[C@H]1c2ccccc2C[C@H]1O)C(C)(C)C | 23 | > 10000 | > 10 | – | –
21 | COC(=O)N[C@H](C(=O)NN(Cc1ccc(C#Cc2ccccn2)cc1)C[C@@](O)(Cc1ccccc1)C(=O)N[C@H]1c2ccccc2C[C@H]1O)C(C)(C)C | 9 | 1000 | 4.9 | – | –
22 | COC(=O)N[C@H](C(=O)NN(Cc1ccc(C#Cc2ccccc2)cc1)C[C@@](O)(Cc1ccccc1)C(=O)N[C@H]1c2ccccc2C[C@H]1O)C(C)(C)C | 15 | > 10000 | > 10 | – | –
